Reference: ChEMBL document CHEMBL3120073, “Simplified pretubulysin derivatives and their biological effects on cancer cells” (J Nat Prod, 2014)
Calls of active or inactive are those of the source. The calls are words filed in the database; no cut-off is given here.

Key:
[1] = Induction of apoptosis in human CCRF-CEM VCR/R cells assessed as cell viability at 2.5 uM after 72 hrs by CellTitre-Blue assay relative to control; assay type: functional; conditions: read-out: Activity
In short: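 Vincristine-resistant CCRF-CEM-VCR-R cells in 96-well plates were treated for 72 h at 0.01, 0.1, 1 or 2.5 μM. Viability was read by CellTiterBlue as % of mock-treated control. Three independent experiments, quadruplicate; t test.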

MDA-MB-231 [2] = assay: Cytotoxicity against human MDA-MB-231 cells after 72 hrs by CellTitre-Blue assay; assay type: functional, cell-based; conditions: MDA-MB-231, 72 h
In short: (§1)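 MDA-MB-231 cells in 96-well plates were exposed to serial dilutions (0.1–1000 nM) for 72 h. CellTiterBlue reagent was added for 2 h at 37 °C and fluorescence was read. Viability is expressed as % of mock-treated control, from which IC50 was taken. Three independent experiments, quadruplicate.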

[3] = Induction of apoptosis in human CCRF-CEM VCR/R cells at 1 uM after 48 hrs by propidium iodide staining-based flow cytometry; assay type: functional
In short: (§2)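 CCRF-CEM or CCRF-CEM-VCR-R cells were treated for 48 h. Cells were permeabilized in hypotonic propidium iodide solution and analysed by flow cytometry in logarithmic mode. Apoptosis was scored as the sub-G1 (DNA fragmentation) percentage.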

CCRF-CEM = assay: Induction of apoptosis in human CCRF-CEM cells at 1 to 100 nM after 48 hrs by propidium iodide staining-based flow cytometry; assay type: functional, cell-based; in short: as §2
[4] = Cytotoxicity against human HMEC1 cells after 72 hrs by crystal violet staining assay; assay type: functional, cell-based; conditions: HMEC-1, 72 h
MDA-MB-231 [5] = assay: Antimigratory activity against human MDA-MB-231 cells assessed as reduction in wound closure at 100 nM after 18 hrs by wound healing assay; assay type: functional
In short: (§3)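 MDA-MB-231 grown to 100% confluence in 96-well plates (2 × 10^5 per well). A ~1 mm scratch was made, detached cells were washed off and compound or DMSO was added for 16–18 h. Cells were fixed in 4% formaldehyde, stained with crystal violet and imaged. Covered area was corrected by an unscratched-and-fixed 0% control and expressed relative to DMSO (100%). Three independent experiments, quintuplicate.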

Tubulin (Homo sapiens) [6] = target: T1, Tubulin (Homo sapiens) (UniProt P68371+Q9H4B7+P0DPH7+P68366+Q13509+Q71U36+P04350+Q3ZCM7+P07437+P68363+Q9BQE3+Q6PEY2+Q13885+Q9BVA1+Q9BUF5); assay: Inhibition of tubulin polymerization in human T24 cells at 100 nM after 24 hrs by Hoechst 33342 staining-based immunohistochemistry; assay type: cell-based; conditions: T-24
In short: (§4)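 Cells (MDA-MB-231, or T-24 bladder carcinoma) were treated for 24 h at 1–1000 nM, or with DMSO (0.1%). Monomers were extracted for 2 min (80 mM PIPES pH 6.8, 1 mM MgCl2, 5 mM EGTA, 0.5% Triton X-100), then fixed with 0.5% glutaraldehyde and reduced with NaBH4. Staining used BSA blocking, anti-α-tubulin, an AlexaFluor 488 secondary and Hoechst 33342, with confocal imaging.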

CCRF-CEM VCR/R [7] = assay: (§5) Induction of apoptosis in human CCRF-CEM VCR/R cells at 2.5 uM after 72 hrs by CellTitre-Blue assay relative to control; assay type: functional
In short: (§6)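 CCRF-CEM-VCR-R cells treated 72 h at 2.5, 1, 0.1 or 0.01 μM; vincristine reference at 2.5 μM. Viability read by CellTiterBlue, reagent added for 2 h at 37 °C, fluorescence measured. Results given as percent of mock-treated control. Three independent experiments in quadruplicate, means ± SEM, t test.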

MDA-MB-231 [8] = assay: Cell cycle arrest in human MDA-MB-231 cells assessed as reduction in G1 phase at 100 nM after 48 hrs by propidium iodide staining-based flow cytometry; assay type: functional
MDA-MB-231 [9] = assay: Antimigratory activity against human MDA-MB-231 cells at 1 uM after 18 hrs by wound healing assay; assay type: functional, cell-based; in short: as §3
MDA-MB-231 [10] = assay: Cytotoxicity against human MDA-MB-231 cells at 1 to 1000 nM after 72 hrs by CellTitre-Blue assay; assay type: functional, cell-based; in short: as §1
MDA-MB-231 [11] = assay: Cell cycle arrest in human MDA-MB-231 cells assessed as accumulation at G2/M phase at 100 nM after 48 hrs by propidium iodide staining-based flow cytometry (reference value: 22%); assay type: functional
Tubulin (Homo sapiens) [12] = target: T1, Tubulin (Homo sapiens); assay: Inhibition of tubulin polymerization in human MDA-MB-231 cells assessed as disruption of tubulin cytoskeleton at 100 nM after 24 hrs by Hoechst 33342 staining-based immunohistochemistry; assay type: cell-based; in short: as §4
MDA-MB-231 [13] = assay: Cell cycle arrest in human MDA-MB-231 cells assessed as accumulation at G2/M phase at 10 nM after 48 hrs by propidium iodide staining-based flow cytometry; assay type: functional
CCRF-CEM VCR/R [14] = assay: (§7) Induction of apoptosis in human CCRF-CEM VCR/R cells at 1 uM after 72 hrs by CellTitre-Blue assay relative to control; assay type: functional; in short: as §6
Tubulin (Homo sapiens) [15] = target: T1, Tubulin (Homo sapiens); assay: Inhibition of tubulin polymerization in human MDA-MB-231 cells assessed as disruption of tubulin cytoskeleton at 10 nM after 24 hrs by Hoechst 33342 staining-based immunohistochemistry; assay type: cell-based
In short: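 MDA-MB-231 cells treated 24 h at 1, 10, 100 or 1000 nM, or DMSO 0.1%. Extracted 2 min in PIPES pH 6.8/MgCl2/EGTA/0.5% Triton buffer, fixed with 0.5% glutaraldehyde, reduced with NaBH4, blocked with 0.2% BSA. Anti-α-tubulin 1 h, then AlexaFluor 488 secondary plus Hoechst 33342 for 45 min. Imaged by laser scanning microscopy.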

Tubulin (Homo sapiens) [16] = target: T1, Tubulin (Homo sapiens); assay: Inhibition of tubulin polymerization in human T24 cells at 10 nM after 24 hrs by Hoechst 33342 staining-based immunohistochemistry; assay type: cell-based; conditions: T-24
[17] = as §7; assay type: functional; in short: as §6
MDA-MB-231 [18] = assay: Cell cycle arrest in human MDA-MB-231 cells assessed as accumulation at G2/M phase at 10 nM after 48 hrs by propidium iodide staining-based flow cytometry (reference value: 22%); assay type: functional
PBMC = assay: Cytotoxicity against human PBMC at 1 uM after 24 to 72 hrs by MTT assay; assay type: cell-based
[19] = as §5; assay type: functional; in short: as §6

Row | SMILES | IC50 (MDA-MB-231 [2]) [nM] | EC50 [4] [nM] | Activity (MDA-MB-231 [5]) | Activity (CCRF-CEM VCR/R [7]) | Activity (MDA-MB-231 [8]) | Activity (MDA-MB-231 [9]) | Activity (MDA-MB-231 [10]) | Activity (MDA-MB-231 [11]) [%] | Activity (MDA-MB-231 [13]) | inhibition (Tubulin (Homo sapiens) [15]) | inhibition (Tubulin (Homo sapiens) [16]) | also measured
1 | CC[C@]1(O)C[C@H]2CN(CCc3c([nH]c4ccccc34)[C@@](C(=O)OC)(c3cc4c(cc3OC)N(C=O)[C@H]3[C@@](O)(C(=O)OC)[C@H](OC(C)=O)[C@]5(CC)C=CCN6CC[C@]43[C@@H]65)C2)C1 [VINCRISTINE] | 1.6 |  |  |  |  |  |  |  |  |  |  | viability at 2.5 µM [1]: 80%; Activity [3]: 20%; Activity (CCRF-CEM): Active
2 | CC[C@H](C)[C@H](NC(=O)[C@H]1CCCCN1C)C(=O)N(C)[C@H](CCc1cccc(C(=O)N[C@@H](Cc2ccccc2)C[C@H](C)C(=O)O)c1)C(C)C | 100 | 13.2 | inactive | Active | Active | Active | Active | 33 | inactive |  |  | inhibition (Tubulin (Homo sapiens) [6]): Active; inhibition (Tubulin (Homo sapiens) [12]): Active
3 | CC[C@H](C)[C@H](NC(=O)[C@H]1CCCCN1C)C(=O)N(C)[C@H](CCc1nc(C(=O)N[C@H](CCC(=O)O)Cc2ccccc2)cs1)C(C)C | 10.1 | 4.4 | 35% | Active | Active | Active | Active | 60 | inactive | Active | Active | Activity (CCRF-CEM VCR/R [14]): Active
4 | CC[C@H](C)[C@H](NC(=O)[C@H]1CCCCN1C)C(=O)N(C)[C@H](CCc1nc(C(=O)N[C@@H](Cc2ccccc2)C[C@H](C)C(=O)O)cs1)C(C)C | 0.6 |  |  |  |  | Active | Active |  |  | Active | Active | Activity [17]: 70%; Activity (MDA-MB-231 [18]): >30%; Activity (PBMC): Toxic; Activity [19]: 30%
